From ChEMBL document CHEMBL4004869, “3-Phenylalkyl-2H-chromenes and -chromans as novel rhinovirus infection inhibitors” (Bioorg Med Chem, 2017) come the findings set out here.

The nature of series [1]: Cytotoxicity against human HeLa cells assessed as changes in morphology after 3 days by microscopic method. It counts as cell-based. The settings on record: read-out: MNCC. Summed up:
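HeLa cytotoxicity by XTT colorimetric assay plus microscopy after 3 days at 37 °C. MNCC is the highest concentration leaving morphology and viability of all cells unaffected. CC50 is the dose reducing viability by 50% of untreated controls. Two independent assays in triplicate.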

Series [2] is described as follows: Cytotoxicity against human HeLa cells assessed as reduction in cell viability by XTT assay. It is filed as cell-based. In short, it runs like this: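 HeLa cytotoxicity by XTT colorimetric assay plus microscopy after 3 days at 37 °C. MNCC is the highest concentration leaving morphology and viability of all cells unaffected. Two independent assays in triplicate.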
(In general: Tetrazolium dyes change colour on reduction, which living cells bring about.)

A further series deals with rhinovirus A1B. Briefly: Antiviral activity against HRV 1B infected in human HeLa cells after 72 hrs by plaque reduction assay. It is filed as functional, cell-based. In short, it runs like this:
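Plaque reduction in HeLa monolayers infected with virus giving about 100 plaques per well. Compound tested dose-dependently starting from the maximum non-cytotoxic concentration, with ethanol stocks diluted in medium just before use. Where 50% is not reached, percent inhibition at MNCC is given. Two independent assays in triplicate, mean ± SD.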
A general note: In a plaque reduction assay, fewer plaques than in the control indicate reduced infectivity or spread.

Series [3] in a line: Selectivity index, ratio of CC50 for human HeLa cells to IC50 for HRV 1B infected in human HeLa cells. Summed up: (§1)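 Selectivity index is CC50 (XTT, HeLa) divided by IC50 from HeLa plaque reduction against the stated serotype.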
The subject of series [4] is rhinovirus B14. As to the kind of experiment: Antiviral activity against HRV 14 infected in human HeLa cells after 72 hrs by plaque reduction assay. It counts as functional, cell-based. In short, it runs like this: (§2)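 Plaque reduction in HeLa monolayers infected with virus giving about 100 plaques per well. Compound tested dose-dependently starting from the maximum non-cytotoxic concentration, with ethanol stocks diluted in medium just before use. IC50 is the dose cutting plaque number by 50%, read from log concentration versus percent plaque reduction. Where 50% is not reached, percent inhibition at MNCC is given. Two independent assays in triplicate, mean ± SD.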

Series [5] can be described thus: Selectivity index, ratio of CC50 for human HeLa cells to IC50 for HRV 14 infected in human HeLa cells. In short, it runs like this:
as §1

Series [6] relates to rhinovirus B14. As to the kind of experiment: Antiviral activity against HRV 14 infected in human HeLa cells at MNCC after 72 hrs by plaque reduction assay relative to control. It is filed as functional. More on the design: scale not given: the % may be the effect or the level left. Summed up:
as §2

Setting [7] is: Rhinovirus A, HeLa, 72 h, read-out: IC50.
Setting [8] is: Rhinovirus B, HeLa, 72 h, read-out: IC50.

For orientation: CC50 means the concentration that lowers cell viability or growth by half. Broadly, the IC50 is the concentration needed to halve the response being measured. With `O=C(/C=C/C1=Cc2ccccc2OC1)c1ccccc1`, the MNTC at 72 h in series [1] came to 25 µM. In addition, the CC50 in series [2] was determined as 50 µM. Moreover, the IC50 entry in the series with rhinovirus A1B (hela) was “Not Active”.

Regarding `C1=C(CCCCc2ccccc2)COc2ccccc21`, in series [1], the MNTC at 72 h turned out to be 50 µM. In series [2], the half-maximal cytotoxic concentration (CC50) came out at 100 µM. In addition, the Activity entry in the series on rhinovirus A1B and in the series on rhinovirus B14 [4] was “Dose-dependent effect” each time. For the same compound, the half-maximal inhibitory concentration (IC50) in the series with rhinovirus A1B (setting [7]) came to 0.54 µM; in the series with rhinovirus B14 [4] (setting [8]), 12.7 µM. Also, the figures for the “Ratio CC50/IC50” value in series [3] and in series [5] were 185.18 and 7.87, respectively.

On to `Clc1ccc(CCCC2COc3ccc(Cl)cc3C2)cc1` (configuration not stated), for which the MNTC at 72 h in series [1] was 100 µM. In series [2], the CC50 amounted to 200 µM. In addition, the Activity result in the series with rhinovirus A1B and with rhinovirus B14 [4] was “Dose-dependent effect” throughout. The half-maximal inhibitory concentration (IC50) is 0.56 µM in the series with rhinovirus A1B (setting [7]) and 30 µM in the series on rhinovirus B14 [4] (setting [8]). Also, the entries for the “Ratio CC50/IC50” value in series [3] and in series [5] were 357.14 and 6.67, respectively.

With `Clc1ccc2c(c1)CC(CCCc1ccccc1)CO2` (configuration not stated), in series [1], the MNTC at 72 h is 100 µM. In addition, in series [2], the CC50 was 200 µM. The Activity result in the series on rhinovirus A1B and in the series on rhinovirus B14 [4] was “Dose-dependent effect” throughout. In addition, the half-maximal inhibitory concentration (IC50) with rhinovirus A1B (setting [7]) came to 1.79 µM; with rhinovirus B14 [4] (setting [8]) it was 25 µM. Besides, the “Ratio CC50/IC50” value in series [3] was found to be 111.73; in series [5], 8.

On to `C1=C(CCCc2ccccc2)COc2ccccc21`, for which the MNTC at 72 h in series [1] was 100 µM. Besides, in series [2], the half-maximal cytotoxic concentration (CC50) is 200 µM. For the same compound, the Activity entry in the series on rhinovirus A1B and in the series with rhinovirus B14 [4] was “Dose-dependent effect” in each case. The IC50 is 2.37 µM with rhinovirus A1B (setting [7]) and 40.5 µM in the series with rhinovirus B14 [4] (setting [8]). The “Ratio CC50/IC50” value in series [3] was found to be 84.39; in series [5], 4.94.

Take `C1=C(CCc2ccccc2)COc2ccccc21`: the MNTC at 72 h in series [1] came out at 25 µM. The cytotoxic concentration (CC50) in series [2] was determined as 50 µM. Besides, the results for the Activity entry in the series on rhinovirus A1B, in the series on rhinovirus B14 [4] and in the series on rhinovirus B14 [6] were “Dose-dependent effect”, “Dose-dependent effect” and 26%, respectively. Besides, the half-inhibitory concentration (IC50) with rhinovirus A1B (setting [7]) is 0.48 µM; in the series with rhinovirus B14 [4] (setting [8]) it was more than 25 µM. Further, in series [3], the “Ratio CC50/IC50” value was determined as 104.17.

`c1ccc(CCCC2COc3ccccc3C2)cc1` (configuration not stated): the MNTC at 72 h in series [1] came out at 100 µM. Besides, the CC50 in series [2] stood at 200 µM. Moreover, the Activity entry was “Dose-dependent effect” with rhinovirus A1B, “Dose-dependent effect” in the series on rhinovirus B14 [4] and 37% in the series with rhinovirus B14 [6]. For the same compound, the IC50 is 9.59 µM in the series with rhinovirus A1B (setting [7]) and more than 100 µM in the series with rhinovirus B14 [4] (setting [8]). Also, the “Ratio CC50/IC50” value in series [3] is listed as 20.85.

For `C1=C(CCCCCc2ccccc2)COc2ccccc21`, in series [1], the MNTC at 72 h stood at 50 µM. Also, in series [2], the 50% cytotoxic concentration (CC50) turned out to be 100 µM. Besides, the Activity result in the series on rhinovirus A1B is “Dose-dependent effect”; with rhinovirus B14 [4], “Dose-dependent effect”; in the series on rhinovirus B14 [6], 37%. Also, the 50% inhibitory concentration (IC50) with rhinovirus A1B (setting [7]) was 0.56 µM; in the series on rhinovirus B14 [4] (setting [8]), more than 50 µM. In series [3], the “Ratio CC50/IC50” value is recorded as 178.57.

For the compound `c1ccc(CCCCC2COc3ccccc3C2)cc1` (configuration not stated), the MNTC at 72 h in series [1] amounted to 50 µM. Further, the CC50 in series [2] came out at 100 µM. The Activity result is “Dose-dependent effect” in the series on rhinovirus A1B, “Dose-dependent effect” in the series on rhinovirus B14 [4] and 25% in the series with rhinovirus B14 [6]. Moreover, the IC50 was 0.71 µM with rhinovirus A1B (setting [7]) and more than 50 µM in the series with rhinovirus B14 [4] (setting [8]). Besides, in series [3], the “Ratio CC50/IC50” value was determined as 140.84.

Take `C/C(=C\c1ccccc1)C1=Cc2ccccc2OC1`: the MNTC at 72 h in series [1] was 12.5 µM. In series [2], the cytotoxic concentration (CC50) was determined as 25 µM. Moreover, the 50% inhibitory concentration (IC50) result in the series with rhinovirus A1B (hela) and in the series on rhinovirus B14 [4] (hela) was “Not Active” throughout.

For `c1ccc(CCCCCC2COc3ccccc3C2)cc1` (configuration not stated), the MNTC at 72 h in series [1] was determined as 100 µM. Moreover, the cytotoxic concentration (CC50) in series [2] was 200 µM. In addition, the Activity entry in the series on rhinovirus A1B and in the series on rhinovirus B14 [4] was “Dose-dependent effect” in each case. The IC50 with rhinovirus A1B (setting [7]) was 4.74 µM; in the series with rhinovirus B14 [4] (setting [8]), 33 µM. The “Ratio CC50/IC50” value in series [3] came out at 42.19; in series [5], 6.05.

Take `c1ccc(CCC2COc3ccccc3C2)cc1` (configuration not stated): the MNTC at 72 h in series [1] was found to be 3.12 µM. Further, in series [2], the 50% cytotoxic concentration (CC50) is 6.25 µM. Besides, the Activity result was “Dose-dependent effect” in the series with rhinovirus A1B, “Dose-dependent effect” in the series on rhinovirus B14 [4] and 16% in the series on rhinovirus B14 [6]. The concentration for half-maximal inhibition (IC50) with rhinovirus A1B (setting [7]) was 0.49 µM; in the series on rhinovirus B14 [4] (setting [8]) it was more than 3.12 µM. Further, the “Ratio CC50/IC50” value in series [3] was found to be 12.75.
